The source made the active and inactive calls. The rule behind the calls is not given here.
Columns and labels:
Pseudomonas aeruginosa [1] = assay: Induction of biofilm degradation of Pseudomonas aeruginosa clinical isolate 25 at sub MIC concentration incubated for 1 hr by crystal violet staining analysis; type: functional
Outline: (§1)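 Bacteria at 1 × 10^6 CFU/mL in BM2 grown static at 37 °C for 24 h to form biofilm. Wells rinsed of unattached cells, then exposed for 1 h to serial peptide dilutions (1.56–50 μM). Washed, stained with 0.1% crystal violet, A590 read. Biomass given as % of untreated biofilm; no-bacteria wells as blanks. At least three biological repeats.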

Pseudomonas aeruginosa [2] = assay: Induction of biofilm degradation of Pseudomonas aeruginosa clinical isolate 238 at sub MIC concentration incubated for 1 hr by crystal violet staining analysis; type: functional; outline: as §1
Pseudomonas aeruginosa [3] = assay: Induction of biofilm degradation of Pseudomonas aeruginosa clinical isolate 251 at sub MIC concentration incubated for 1 hr by crystal violet staining analysis; type: functional; outline: as §1
Pseudomonas aeruginosa [4] = assay: Induction of biofilm degradation of Pseudomonas aeruginosa clinical isolate 995 at sub MIC concentration incubated for 1 hr by crystal violet staining analysis; type: functional; outline: as §1
Pseudomonas aeruginosa [5] = assay: Induction of biofilm degradation of Pseudomonas aeruginosa clinical isolate PAO1 at sub MIC concentration incubated for 1 hr by crystal violet staining analysis; type: functional; outline: as §1
Pseudomonas aeruginosa [6] = assay: Induction of biofilm degradation of Pseudomonas aeruginosa clinical isolate 59 at 50 uM incubated for 1 hr by crystal violet staining analysis
Pseudomonas aeruginosa [7] = assay: Antibiofilm activity against Pseudomonas aeruginosa clinical isolate 24 assessed as inhibition of biofilm formation at 1.56 uM incubated for 24 hrs by crystal violet staining based microtiter plate method; type: functional, organism-based
Outline: (§2)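 Washed overnight cultures in BM2 medium at 1 × 10^6 CFU/mL with 2-fold serial peptide dilutions in a U-bottom 96-well plate. Incubated 24 h at 37 °C without agitation. Unattached cells washed off, then 0.1% crystal violet stain read at 590 nm. No-bacteria blanks. Biomass expressed as % of untreated biofilm. At least three biological repeats.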

Pseudomonas aeruginosa [8] = assay: Antibiofilm activity against Pseudomonas aeruginosa clinical isolate 25 assessed as inhibition of biofilm formation at 1.56 uM incubated for 24 hrs by crystal violet staining based microtiter plate method; type: functional, organism-based; outline: as §2
Pseudomonas aeruginosa [9] = assay: Antibiofilm activity against Pseudomonas aeruginosa clinical isolate 29 assessed as inhibition of biofilm formation at 1.56 uM incubated for 24 hrs by crystal violet staining based microtiter plate method; type: functional, organism-based; outline: as §2
Pseudomonas aeruginosa [10] = assay: Antibiofilm activity against Pseudomonas aeruginosa clinical isolate 40 assessed as inhibition of biofilm formation at 1.56 uM incubated for 24 hrs by crystal violet staining based microtiter plate method; type: functional, organism-based; outline: as §2
Pseudomonas aeruginosa [11] = assay: Antibiofilm activity against Pseudomonas aeruginosa clinical isolate 53 assessed as inhibition of biofilm formation at 1.56 uM incubated for 24 hrs by crystal violet staining based microtiter plate method; type: functional, organism-based; outline: as §2
Pseudomonas aeruginosa [12] = assay: Antibiofilm activity against Pseudomonas aeruginosa clinical isolate 71 assessed as inhibition of biofilm formation at 1.56 uM incubated for 24 hrs by crystal violet staining based microtiter plate method; type: functional, organism-based; outline: as §2
Pseudomonas aeruginosa [13] = assay: Antibiofilm activity against Pseudomonas aeruginosa clinical isolate 72 assessed as inhibition of biofilm formation at 1.56 uM incubated for 24 hrs by crystal violet staining based microtiter plate method; type: functional, organism-based; outline: as §2
Pseudomonas aeruginosa [14] = assay: Antibiofilm activity against Pseudomonas aeruginosa clinical isolate 82 assessed as inhibition of biofilm formation at 1.56 uM incubated for 24 hrs by crystal violet staining based microtiter plate method; type: functional, organism-based; outline: as §2
Pseudomonas aeruginosa [15] = assay: Antibiofilm activity against Pseudomonas aeruginosa clinical isolate 629 assessed as inhibition of biofilm formation at 1.56 uM incubated for 24 hrs by crystal violet staining based microtiter plate method; type: functional, organism-based; outline: as §2
Pseudomonas aeruginosa [16] = assay: Antibiofilm activity against Pseudomonas aeruginosa PAO1 assessed as inhibition of biofilm formation at 1.56 uM incubated for 24 hrs by crystal violet staining based microtiter plate method; type: functional, organism-based
Pseudomonas aeruginosa [17] = assay: Antibiofilm activity against Pseudomonas aeruginosa PAO1 in artificial sputum medium at 100 uM incubated for 24 hrs by resazurin staining based microtiter plate method; type: functional, organism-based
Outline: (§3)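 Washed overnight culture set to OD ~0.05 in BM2, diluted 1:100 into artificial sputum medium (pH 6.9) in 24-well plates. Grown 3 days aerobically at 37 °C with agitation. Peptides (12.5–100 μM) added for 24 h with agitation. Biofilm disrupted by cellulase for 1 h at 37 °C. Resazurin 0.02% for 1–2 h, fluorescence ex 530/em 590 nm; viability as % of untreated wells.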

Pseudomonas aeruginosa [18] = assay: Antibiofilm activity against Pseudomonas aeruginosa clinical isolate 24 in artificial sputum medium at 100 uM incubated for 24 hrs by resazurin staining based microtiter plate method; type: functional, organism-based; outline: as §3
Pseudomonas aeruginosa [19] = assay: Antibiofilm activity against Pseudomonas aeruginosa clinical isolate 46 in artificial sputum medium at 100 uM incubated for 24 hrs by resazurin staining based microtiter plate method; type: functional, organism-based; outline: as §3
Pseudomonas aeruginosa [20] = assay: Antibiofilm activity against Pseudomonas aeruginosa clinical isolate 46 in artificial sputum medium at 50 uM incubated for 24 hrs by resazurin staining based microtiter plate method; type: functional, organism-based; outline: as §3
Pseudomonas aeruginosa [21] = assay: Antibiofilm activity against Pseudomonas aeruginosa PAO1 in artificial sputum medium at 50 uM incubated for 24 hrs by resazurin staining based microtiter plate method; type: functional, organism-based; outline: as §3
Pseudomonas aeruginosa [22] = assay: Antibiofilm activity against Pseudomonas aeruginosa clinical isolate 82 in artificial sputum medium at 25 uM incubated for 24 hrs by resazurin staining based microtiter plate method relative to control; type: functional
Outline: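 Overnight cultures were washed, resuspended in BM2 to OD ~0.05, and diluted 1:100 into artificial sputum medium (pH 6.9). Biofilms grew 3 days at 37 °C with aerobic agitation in 24-well plates. Peptides (12.5–100 μM) were then added for 24 h with agitation. Biofilm was disrupted with cellulase for 1 h at 37 °C. Resazurin (0.02%) was added for 1–2 h, fluorescence read at ex 530/em 590 nm, and viability expressed as % of untreated wells.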

Pseudomonas aeruginosa [23] = assay: Bactericidal activity against Pseudomonas aeruginosa clinical isolate 24 derived from cystic fibrosis patient sputum assessed as killing rate at 10 uM measured after 1 hr by time-kill assay relative to control; type: functional
Outline: (§4)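 Pooled CF patient sputum diluted 10-fold in 10 mM phosphate buffer (pH 7.0), centrifuged and 0.22 μm filtered. Bacteria at 10^6 CFU/mL in 10% sputum supernatant with 10 μM peptide for 1 h at 37 °C. Diluted and plated on LB agar; colonies counted against untreated plates.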

Pseudomonas aeruginosa [24] = assay: Bactericidal activity against Pseudomonas aeruginosa clinical isolate 46 derived from cystic fibrosis patient sputum assessed as killing rate at 10 uM measured after 1 hr by time-kill assay relative to control; type: functional; outline: as §4
Pseudomonas aeruginosa [25] = assay: Induction of biofilm degradation of Pseudomonas aeruginosa clinical isolate 46 derived from cystic fibrosis patient sputum at 1.56 to 50 uM by crystal violet based staining analysis; type: functional; conditions: dose 1.56-50 µM
Outline: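 Biofilm grown from 1 × 10^6 CFU/mL in pooled CF patient sputum diluted 10-fold with BM2, static, 37 °C, 24 h. Unattached cells rinsed off, then serial peptide dilutions (1.56–50 μM) applied for 1 h. Washed and stained with 0.1% crystal violet, read at 590 nm. Reported as % of untreated biomass, with no-bacteria blanks.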

Pseudomonas aeruginosa [26] = assay: Antibiofilm activity against Pseudomonas aeruginosa clinical isolate 59 assessed as inhibition of biofilm formation at MIC incubated for 24 hrs by crystal violet staining based microtiter plate method; type: functional
Outline: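 In BM2, bacteria at 1 × 10^6 CFU/mL were incubated with 2-fold serial peptide dilutions for 24 h at 37 °C without agitation. Unattached cells were washed off, and the remaining biofilm was stained with 0.1% crystal violet and read at OD590. Blanks had no bacteria. Biomass is given as % of untreated biofilm; at least three biological repeats.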

With `CC(C)C[C@H](NC(=O)[C@H](CC(C)C)NC(=O)[C@H](CC(C)C)NC(=O)[C@H](CC(C)C)NC(=O)[C@H](CC(C)C)NC(=O)[C@H](CC(C)C)NC(=O)[C@H](CC(C)C)NC(=O)[C@H](CC(C)C)NC(=O)[C@H](CC(C)C)NC(=O)[C@H](CCCCN)NC(=O)[C@H](CCCCN)NC(=O)[C@@H](N)CCCCN)C(=O)N[C@@H](CCCCN)C(=O)N[C@@H](CCCCN)C(=O)N[C@@H](CCCCN)C(N)=O` the Activity (Pseudomonas aeruginosa [1]) was “Active”, the Activity (Pseudomonas aeruginosa [2]) was “Active” and the Activity (Pseudomonas aeruginosa [3]) was “Active”. The Activity (Pseudomonas aeruginosa [4]) was “Active”, the Activity (Pseudomonas aeruginosa [5]) was “Active” and the Activity (Pseudomonas aeruginosa [6]) was 40%.
`CC(C)C[C@H](NC(=O)[C@H](CC(C)C)NC(=O)[C@H](CCCCN)NC(=O)[C@H](CC(C)C)NC(=O)[C@H](CC(C)C)NC(=O)[C@H](CCCCN)NC(=O)[C@H](CCCCN)NC(=O)[C@H](CC(C)C)NC(=O)[C@H](CC(C)C)NC(=O)[C@H](CCCCN)NC(=O)[C@H](CCCCN)NC(=O)[C@H](CC(C)C)NC(=O)[C@H](CC(C)C)NC(=O)[C@H](CCCCN)NC(=O)[C@@H](N)CC(C)C)C(N)=O` was tested, and the inhibition (Pseudomonas aeruginosa [7]) was “Active”, the inhibition (Pseudomonas aeruginosa [8]) was “Active” and the inhibition (Pseudomonas aeruginosa [9]) was “Active”. The inhibition (Pseudomonas aeruginosa [10]) was “Active”, the inhibition (Pseudomonas aeruginosa [11]) was “Active” and the inhibition (Pseudomonas aeruginosa [12]) was “Active”. For the same compound, the inhibition (Pseudomonas aeruginosa [13]) was “Active”, the inhibition (Pseudomonas aeruginosa [14]) was “Active” and the inhibition (Pseudomonas aeruginosa [15]) was “Active”. For the same compound, the inhibition (Pseudomonas aeruginosa [16]) was “Active”, the Activity (Pseudomonas aeruginosa [17]) was “Active” and the Activity (Pseudomonas aeruginosa [18]) was “Active”. For the same compound, the Activity (Pseudomonas aeruginosa [19]) was “Active”, the Activity (Pseudomonas aeruginosa [20]) was “Active” and the Activity (Pseudomonas aeruginosa [21]) was “Active”. The Activity (Pseudomonas aeruginosa [22]) was 57.94%, the Activity (Pseudomonas aeruginosa [23]) was >97.91% and the Activity (Pseudomonas aeruginosa [24]) was >97.91%. For the same compound, the Activity (Pseudomonas aeruginosa [25]) was “Active”.
For `CC[C@H](C)[C@H](NC(=O)[C@H](CCCCN)NC(=O)[C@H](CCC(=O)O)NC(=O)[C@H](CCCCN)NC(=O)[C@H](CO)NC(=O)[C@H](CCCCN)NC(=O)[C@H](CCCNC(=N)N)NC(=O)[C@H](Cc1ccccc1)NC(=O)[C@H](Cc1ccccc1)NC(=O)[C@H](CC(=O)O)NC(=O)CNC(=O)[C@H](CC(C)C)NC(=O)[C@@H](N)CC(C)C)C(=O)NCC(=O)N[C@@H](CCCCN)C(=O)N[C@@H](CCC(=O)O)C(=O)N[C@@H](Cc1ccccc1)C(=O)N[C@@H](CCCCN)C(=O)N[C@@H](CCCNC(=N)N)C(=O)N[C@H](C(=O)N[C@H](C(=O)N[C@@H](CCC(N)=O)C(=O)N[C@@H](CCCNC(=N)N)C(=O)N[C@H](C(=O)N[C@@H](CCCCN)C(=O)N[C@@H](CC(=O)O)C(=O)N[C@@H](Cc1ccccc1)C(=O)N[C@@H](CC(C)C)C(=O)N[C@@H](CCCNC(=N)N)C(=O)N[C@@H](CC(N)=O)C(=O)N[C@@H](CC(C)C)C(=O)N[C@H](C(=O)N1CCC[C@H]1C(=O)N[C@@H](CCCNC(=N)N)C(=O)N[C@H](C(=O)N[C@@H](CCC(=O)O)C(=O)N[C@@H](CO)C(N)=O)[C@@H](C)O)C(C)C)[C@@H](C)CC)C(C)C)[C@@H](C)CC`, the “inhibition (INH)” value (Pseudomonas aeruginosa [26]) was 30%.

Reference: ChEMBL document CHEMBL5143722, “Antimicrobial Peptides against Multidrug-Resistant Pseudomonas aeruginosa Biofilm from Cystic Fibrosis Patients” (J Med Chem, 2022)
